Laboratory results as given in article PMC9290582 (British Journal of Clinical Pharmacology, 2021).

How the values were obtained:
[1] = Model-predicted steady-state exposure and covariate effects; assay type: in vivo, human; conditions: for Reduction of AUC24h,ss by coadministration of PPIs: population PK study; for Exposure lower with concomitant PPI use: relative to a reference patient
Summary of the method: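 Exposure simulated stochastically from the final population PK model at 100 mg BID. AUC24h,ss and Cmax,ss were reported as model-predicted medians (90% prediction interval) relative to a reference patient: B-cell malignancy, ECOG PS 0 or 1, no concomitant PPI. A covariate effect was deemed not relevant if its change and 95% CI fell within 0.8–1.25.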

[2] = system: Bruton tyrosine kinase (BTK); conditions: cited from earlier work
[3] = Population pharmacokinetic analysis; assay type: in vivo, human; conditions: for CL/F, apparent clearance / Vp/F, apparent peripheral volume of distribution: parent; for Covariate effect ECOG 2—CL/F / Covariate effect Healthy subject—CL/F / Covariate effect Healthy subject—Vp/F / Covariate effect PPI—F1 (relative bioavailability): relative change (1 + estimate)
Summary of the method: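 Model: 2-compartment, 5-transit absorption chain, first-order absorption and elimination. Metabolite formation was CL/F × fraction metabolized, fixed at 0.4. BSV and BOV were exponential; residual error was additive on log scale. Precision was checked by bootstrap.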

[4] = cited from earlier work
[5] = high-calorie meal vs. fasting conditions; cited from earlier work
[6] = cited from earlier work; remark: listed apart in the source
[7] = healthy subjects; ref data on file; cited from earlier work
[8] = bootstrap 50th [2.5th, 97.5th percentile]
[9] = final model fixed effect, estimate (%RSE)
[10] = final model, bootstrap 50th [2.5th, 97.5th percentile]
[11] = relative to a reference cancer population

In the case of CC#CC(=O)NCCCC(=O)c1nc(-c2ccc(C(=O)Nc3ccccn3)cc2)c2c(N)nccn12 [ACP‐5862], the “Reduction of AUC24h,ss by coadministration of PPIs” value [1] is given as 36%, the “Exposure lower with concomitant PPI use” value [1] is given as 36% and the “Potency for BTK inhibition relative to acalabrutinib” value [2] is given as “approximately half as potent as acalabrutinib”. For the same compound, the “BSV CLM/F” value [3, 8] was 13.1 [9.22, 20.2] CV%, the “BSV QM/F” value [3, 8] was 40 [23.8, 59.2] CV% and the “BSV VcM/F” value [3, 8] was 53.3 [36.9, 71.1] CV%. For the same compound, the “BSV VpM/F” value [3, 8] was 21.2 [15.3, 41.2] CV%, the “BSV CLM/F” value ([3]; estimate (%RSE)) was 11.8 (21.1) CV% and the “BSV QM/F” value ([3]; estimate (%RSE)) was 40.7 (14.4) CV%. The “BSV VcM/F” value ([3]; estimate (%RSE)) was 47.2 (12.1) CV%, the “BSV VpM/F” value ([3]; estimate (%RSE)) was 19.2 (30.5) CV% and the “CLM/F, apparent clearance metabolite” value [3, 9] was 21.8 (1.98) L/h. The “VcM/F, apparent central volume of distribution metabolite” value [3, 9] was 22.7 (6.66) L, the “VpM/F, apparent peripheral volume of distribution metabolite” value [3, 9] was 89.2 (4.58) L and the “CLM/F, apparent clearance metabolite” value [3, 10] was 21.6 [20.2, 22.6] L/h. For the same compound, the “VcM/F, apparent central volume of distribution metabolite” value [3, 10] was 22.7 [19.5, 25.8] L, the “VpM/F, apparent peripheral volume of distribution metabolite” value [3, 10] was 88.1 [77.6, 97] L and the “Mean exposure relative to that of acalabrutinib” value [4] was “approximately 2 fold”.

In the case of CC#CC(=O)N1CCC[C@H]1c1nc(-c2ccc(C(=O)Nc3ccccn3)cc2)c2c(N)nccn12 [acalabrutinib], the “Effect of a high-calorie meal on Cmax” value [5] is given as “delayed and decreased”, the “Effect of a high-calorie meal on mean AUC” value [5] is given as “similar” and the “Solubility dependence on pH” value [6] is given as “decreases with increasing gut pH”. For the same compound, the “Reduction of AUC24h,ss by coadministration of PPIs” value [1] was 36%, the “AUC24h,ss higher in subjects with ECOG PS ≥ 2” value [1, 11] was 21% and the “AUC24h,ss lower in healthy subjects” value [1, 11] was 32%. For the same compound, the “Cmax,ss higher in subjects with ECOG PS ≥ 2” value [1, 11] was 14%, the “Cmax,ss lower in healthy subjects” value [1, 11] was 24% and the “Exposure lower with concomitant PPI use” value [1] was 36%. The “BOV F1 (between-occasion variability, relative bioavailability)” value [3, 8] was 55.3 [50.4, 61.1] CV%, the “BOV MTT (between-occasion variability)” value [3, 8] was 119 [104, 137] CV% and the “BSV CL/F (between-subject variability)” value [3, 8] was 24.1 [20.4, 28] CV%. For the same compound, the “BSV Vc/F” value [3, 8] was 284 [225, 367] CV%, the “BSV Vp/F” value [3, 8] was 33.9 [25, 42.4] CV% and the “BOV F1 (between-occasion variability, relative bioavailability)” value ([3]; estimate (%RSE)) was 56.1 (1.80) CV%. For the same compound, the “BOV MTT (between-occasion variability)” value ([3]; estimate (%RSE)) was 118 (2.39) CV%, the “BSV CL/F (between-subject variability)” value ([3]; estimate (%RSE)) was 23.8 (5.86) CV% and the “BSV Vc/F” value ([3]; estimate (%RSE)) was 270 (6.51) CV%. For the same compound, the “BSV Vp/F” value ([3]; estimate (%RSE)) was 33.7 (6.96) CV%, the “Ka, first-order absorption rate constant” value [3, 9] was 1.48 (2.63) h^−1 and the “MTT, mean transit time” value [3, 9] was 0.459 (4.16) h. For the same compound, the “CL/F, apparent clearance” value [3, 9] was 134 (1.97) L/h, the “Vp/F, apparent peripheral volume of distribution” value [3, 9] was 110 (3.45) L and the “Ka, first-order absorption rate constant” value [3, 10] was 1.48 [1.41, 1.55] h^−1. The “MTT, mean transit time” value [3, 10] was 0.460 [0.426, 0.492] h, the “CL/F, apparent clearance” value [3, 10] was 132 [126, 139] L/h and the “Vp/F, apparent peripheral volume of distribution” value [3, 10] was 108 [97.6, 120] L. The “Covariate effect ECOG 2—CL/F” value [3, 8] was −0.158 [−0.274, −0.032], the “Covariate effect Healthy subject—CL/F” value [3, 8] was 0.467 [0.367, 0.569] and the “Covariate effect Healthy subject—Vp/F” value [3, 8] was −0.554 [−0.6, −0.496]. The “Covariate effect PPI—F1 (relative bioavailability)” value [3, 8] was −0.368 [−0.49, −0.228], the “Covariate effect ECOG 2—CL/F” value ([3]; estimate (%RSE)) was −0.171 (36.2) and the “Covariate effect Healthy subject—CL/F” value ([3]; estimate (%RSE)) was 0.467 (19.3). For the same compound, the “Covariate effect Healthy subject—Vp/F” value ([3]; estimate (%RSE)) was −0.556 (5.59), the “Covariate effect PPI—F1 (relative bioavailability)” value ([3]; estimate (%RSE)) was −0.358 (7.01) and the “BOV on MTT” value ([3]; remaining variability in absorption not related to PPIs) was 118%. For the same compound, the “Decrease of AUC on coadministration with omeprazole (PPI)” value [7] was 43%.
